From ChEMBL document CHEMBL1122536, “Novel pyrimidine and 1,3,5-triazine hypolipidemic agents” (J Med Chem, 1984)
Where “and” joins values, the source holds several entries; their conditions need not be identical. Identical values can stand only once.

How the values were obtained:
Rattus norvegicus [1] = test: Hypolipidemic activity was assessed by measuring cholesterol in Sprague-Dawley male rats at 200 mg/kg; assay type: functional
Outline: (§1)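 Male Sprague-Dawley rats (185-g mean bodyweight) on a normal diet were dosed orally for 4 consecutive days at 50 mg/kg or 200 mg/kg. They were fasted 18 h, and blood was drawn from the abdominal aorta 24 h after the last dose. Serum total cholesterol, triglycerides (mg/100 mL) and lipoprotein α-cholesterol (% of total cholesterol) were measured. Groups of 10–40 rats were compared with controls by Student's t test.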

Rattus norvegicus [2] = test: Hypolipidemic activity was assessed by measuring triglycerides in Sprague-Dawley male rats at 200 mg/kg; assay type: functional; outline: as §1
Rattus norvegicus [3] = test: Hypolipidemic activity was assessed by measuring alpha-cholesterol in Sprague-Dawley male rats at 200 mg/kg; assay type: functional; outline: as §1
[4] = Evaluated for the dose that causes 50 % lethality in Sprague-Dawley male rats; assay type: ADME, organism-based; conditions: rat, in vivo
Rattus norvegicus [5] = test: Hypolipidemic activity was assessed by measuring cholesterol in Sprague-Dawley male rats at 50 mg/kg; assay type: functional; outline: as §1
Rattus norvegicus [6] = test: Hypolipidemic activity was assessed by measuring alpha-cholesterol in Sprague-Dawley male rats at 50 mg/kg; assay type: functional; conditions: dose 50 mg/kg; outline: as §1
Rattus norvegicus [7] = test: Hypolipidemic activity was assessed by measuring triglycerides in Sprague-Dawley male rats at 50 mg/kg; assay type: functional; outline: as §1
Rattus norvegicus [8] = test: Hyperlipidemic activity was assessed by measuring triglycerides in Sprague-Dawley male rats at 50 mg/kg; assay type: functional
Outline: (§2)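 Sprague-Dawley rats were fed the hyperlipidemic Nath's diet for 15 days and dosed orally at 50 or 200 mg/kg, or at 6.25, 12.5 and 25 mg/kg on a diet with 0.5% cholesterol and cholic acid. After an 18-h fast they were killed on day 16, 24 h after the last dose. Serum total cholesterol and triglycerides were assayed, and liver weight was expressed per 100 g bodyweight. Groups were compared with Nath's-diet controls by Student's t test.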

Rattus norvegicus [9] = test: Hypolipidemic activity was assessed by measuring body weight in F 344 rats at 20 mg/kg
Rattus norvegicus [10] = test: Hypolipidemic activity was assessed in Variation of the liver enzyme catalase was expressed as units per mg of protein in F 344 rats at 20 mg/kg
Rattus norvegicus [11] = test: Hypolipidemic activity was assessed by measuring liver weight in Sprague-Dawley male rats at 50 mg/kg; assay type: functional
Rattus norvegicus [12] = species on record: Rattus norvegicus; test: (§3) Compound was evaluated for the dose that causes […] in Sprague-Dawley male rats; assay type: functional
Rattus norvegicus [13] = test: Hyperlipidemic activity was assessed by measuring liver weight in Sprague-Dawley male rats at 50 mg/kg; assay type: functional; outline: as §2
Rattus norvegicus [14] = species on record: Rattus norvegicus; test: Compound dose that causes […] in Sprague-Dawley male rats; assay type: functional
Rattus norvegicus [15] = test: Hyperlipidemic activity was assessed by measuring cholesterol in Sprague-Dawley male rats at 50 mg/kg; assay type: functional; outline: as §2
[16] = as §3; assay type: ADME, organism-based; conditions: rat, in vivo
Rattus norvegicus [17] = test: Hypolipidemic activity was assessed in Variation of the carnitine acetyl transferase was expressed as units per mg of protein in F 344 rats at 20 mg/kg
Rattus norvegicus [18] = test: Hyperlipidemic activity was assessed by measuring cholesterol in Sprague-Dawley male rats at 12.5 mg/kg; assay type: functional; outline: as §2
Rattus norvegicus [19] = test: Hyperlipidemic activity was assessed by measuring triglycerides in Sprague-Dawley male rats at 6.25 mg/kg; assay type: functional; outline: as §2
Rattus norvegicus [20] = test: Hyperlipidemic activity was assessed by measuring liver weight in Sprague-Dawley male rats at 12.5 mg/kg; assay type: functional; outline: as §2
Rattus norvegicus [21] = test: Hyperlipidemic activity was assessed by measuring liver weight in Sprague-Dawley male rats at 25 mg/kg; assay type: functional; outline: as §2
Rattus norvegicus [22] = test: Hyperlipidemic activity was assessed by measuring cholesterol in Sprague-Dawley male rats at 25 mg/kg; assay type: functional; outline: as §2
Rattus norvegicus [23] = test: Hyperlipidemic activity was assessed by measuring liver weight in Sprague-Dawley male rats at 6.25 mg/kg; assay type: functional; outline: as §2
Rattus norvegicus [24] = test: Hypolipidemic activity was assessed inVariation of the enoyl-CoA oxide (umol/min mg) in F 344 rats at 20 mg/kg.
Rattus norvegicus [25] = test: Hyperlipidemic activity was assessed by measuring triglycerides in Sprague-Dawley male rats at 12.50 mg/kg; assay type: functional; conditions: dose 12.5 mg/kg; outline: as §2
Rattus norvegicus [26] = test: Hyperlipidemic activity was assessed in variation of palmitoyl-CoA oxide (umol/min mg) in F 344 rats at 20 mg/kg.
Rattus norvegicus [27] = test: Hypolipidemic activity was assessed in Variation of the liver enzyme catalase was expressed as units per mg of protein in F 344 rats at 20 mg/kg; remark: listed apart in the source
Rattus norvegicus [28] = test: Hyperlipidemic activity was assessed by measuring cholesterol in Sprague-Dawley male rats at 6.25 mg/kg; assay type: functional; outline: as §2
Rattus norvegicus [29] = test: Hyperlipidemic activity was assessed by measuring triglycerides in Sprague-Dawley male rats at 25 mg/kg; assay type: functional; outline: as §2
Rattus norvegicus [30] = test: Hyperlipidemic activity was assessed by measuring cholesterol in Sprague-Dawley male rats at 200 mg/kg
Rattus norvegicus [31] = test: Hypolipidemic activity was assessed by measuring liver weight in Sprague-Dawley male rats at 200 mg/kg; assay type: functional; outline: as §2
Rattus norvegicus [32] = test: Hyperlipidemic activity was assessed by measuring triglycerides in Sprague-Dawley male rats at 200 mg/kg; assay type: functional; outline: as §2
Rattus norvegicus [33] = test: Hypolipidemic activity was assessed in Variation of palmitoyl-CoA oxide (umol/min mg) in F 344 rats at 20 mg/kg
Rattus norvegicus [34] = test: Hypolipidemic activity was assessed in Variation of the liver enzyme catalase was expressed as units per mg of protein. in F 344 rats at 20 mg/kg
Rattus norvegicus [35] = test: Hypolipidemic activity was assessed in Variation of the enoyl-CoA oxide (umol/min mg) in F 344 rats at 20 mg/kg
[36] = dose 20 mg/kg, in the assay text read “F 344 rats at 20 mg/kg” for “Sprague-Dawley male rats at 50 mg/kg”

SMILES | Cholesterol (Rattus norvegicus [1]) | Triglycerides (Rattus norvegicus [2]) | Alpha-cholesterol (Rattus norvegicus [3]) | LD50 [4] | Cholesterol (Rattus norvegicus [5]) | Alpha-cholesterol (Rattus norvegicus [6]) | Triglycerides (Rattus norvegicus [7]) | Body weight (Rattus norvegicus [9]) | Liver weight (Rattus norvegicus [11]; [36]) | further results
Cc1cccc(Nc2cc(Cl)nc(S)n2)c1C | 76.3 mg 100ml-1 | 95.6 mg/100 mL | 73.2% | 1840 mg/kg |  |  |  |  |  | 
Cc1cccc(Oc2cc(Cl)nc(OCC(=O)O)n2)c1C |  |  |  | 1210 mg/kg | 67.1 mg 100ml-1 | 74% | 91.1 mg/100 mL |  |  | 
CCOc1nc(Nc2cccc(C)c2C)nc(SCC(=O)O)n1 | 70.3 mg 100ml-1 | < 76.1 mg/100 mL | <82.2% |  |  |  |  | 248 g | 3.1 g (100g of body weight)-1 | Triglycerides (Rattus norvegicus [8]): <214.3 mg 100ml-1; Catalase (Rattus norvegicus [10]): 50 U/mg protein; Cholesterol (Rattus norvegicus [12]): 1054.8 mg 100ml-1; Liver weight (Rattus norvegicus [13]): 6.53 g 100g-1; LD50 (Rattus norvegicus [14]): 1120 mg/kg
CCOc1cc(Nc2cccc(C)c2C)nc(SCC(=O)NCCO)n1 |  |  |  | 2500 mg/kg | <65.7 mg 100ml-1 | 76.6% | < 64.3 mg/100 mL | 192 g | 5.9 g (100g of body weight)-1 | Cholesterol (Rattus norvegicus [15]): <479.8 mg 100ml-1; Triglycerides (Rattus norvegicus [8]): <206.6 mg 100ml-1; Catalase (Rattus norvegicus [10]): 67.5 U/mg protein; Liver weight (Rattus norvegicus [13]): 6.85 g 100g-1
CCCCCCCCSc1nc(Cl)cc(Nc2cccc(C)c2C)n1 |  |  |  |  | 63.2 mg 100ml-1 | 67.7% | 96.5 mg/100 mL |  |  | 
Cc1cccc(N(C)c2cc(Cl)nc(OCC(=O)O)n2)c1C |  |  |  | 1070 mg/kg | 66.4 mg 100ml-1 | 87.2% | < 80.7 mg/100 mL |  |  | 
CN(C)c1cc(Cl)nc(SCC(=O)O)n1 |  |  |  | < 2500 mg/kg |  | 81.7% and 72.2% |  |  |  | Cholesterol (Rattus norvegicus [5]; 50 mg/kg): <62.5 mg 100ml-1 and <69.4 mg 100ml-1
Cc1cccc(N(C)c2cc(Cl)nc(SCC(=O)O)n2)c1C |  |  |  | 1010 mg/kg | 63.5 mg 100ml-1 | 78.6% | < 46.9 mg/100 mL |  |  | 
CN(C)c1nc(N)nc(Cl)n1 | <105.6 mg 100ml-1 | < 78.2 mg/100 mL | 85.4% |  |  |  |  |  |  | LD50 [16]: < 2000 mg/kg
CN(C)c1nc(N)cc(Cl)n1 | 71.4 mg 100ml-1 | < 89.9 mg/100 mL | <87.4% |  |  |  |  |  |  | LD50 [16]: < 2500 mg/kg
Cc1cccc(Nc2cc(Cl)nc(NCC(=O)O)n2)c1C [ARONIXIL] |  |  |  | 1020 mg/kg | <63.6 mg 100ml-1 | 76.7% | < 71.6 mg/100 mL | 266 g | 4.2 g (100g of body weight)-1 | Carnitine acetyl transferase (Rattus norvegicus [17]): 11 U/mg protein; Cholesterol (Rattus norvegicus [18]): 264.2 mg 100ml-1; Triglycerides (Rattus norvegicus [19]): <205.2 mg 100ml-1; Liver weight (Rattus norvegicus [20]): 5.14 g 100g-1; Liver weight (Rattus norvegicus [21]): 5.31 g 100g-1; Cholesterol (Rattus norvegicus [22]): <215.4 mg 100ml-1; Liver weight (Rattus norvegicus [23]): 4.82 g 100g-1; Enoyl-CoA hydratase (Rattus norvegicus [24]): 3.7 uM min-1 (mg of protein)-1; Triglycerides (Rattus norvegicus [25]): 263.8 mg 100ml-1; Palmitoyl-CoA oxid (Rattus norvegicus [26]): 0.056 µM/min/mg; Liver catalase (Rattus norvegicus [27]): 61 mg of protein; Cholesterol (Rattus norvegicus [28]): 257.4 mg 100ml-1; Triglycerides (Rattus norvegicus [29]): 312.1 mg 100ml-1
Cc1cccc(Nc2cc(Cl)nc(N(C)C)n2)c1C [LODINIXIL] |  |  |  | < 2500 mg/kg | 57.8 mg 100ml-1 | 69.6% | 96.5 mg/100 mL | 268 g | 3.9 g (100g of body weight)-1 | Cholesterol (Rattus norvegicus [30]): 771 mg 100ml-1; Carnitine acetyl transferase (Rattus norvegicus [17]): 7 U/mg protein; Liver weight (Rattus norvegicus [31]): 5.97 g 100g-1; Triglycerides (Rattus norvegicus [32]): <182 mg 100ml-1; Palmitoyl-CoA oxid (Rattus norvegicus [33]): 0.015 µM/min/mg; Catalase (Rattus norvegicus [34]): 38 U/mg protein; Enoyl-CoA hydratase (Rattus norvegicus [35]): 3.8 µM/min/mg
Cc1cccc(Nc2cc(Cl)nc(SCC(=O)O)n2)c1C [PIRINIXIC ACID] |  |  |  | 1050 mg/kg |  | 75.1% |  |  |  | Liver weight (Rattus norvegicus [11]; dose 50 mg/kg): 8.23 g 100g-1 and 8.88 g 100g-1
